Data from ChEMBL document CHEMBL5724801, “EUbOPEN Chemogenomics Library - Multiplex” (2024).
Several values for one entry are separate records, joined by “and”; a condition that tells them apart may be missing. Equal values may be shown once.

System: HEK-293T
Experiment: Multiplex assay against HEK293T
Type: toxicity, cell-based
Settings: human
Method in brief: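 Cells stained live at seeding with Hoechst33342, BioTracker Green Microtubule Cytoskeleton Dye, MitoTracker Red and Annexin V Alexa Fluor 680 were imaged on a CQ1 microscope at 37°C and 5% CO2 after compound addition. Their classification by CellPathfinder machine-learning gating ran from Hoechst high-intensity objects versus normal cells, to healthy, pyknosed or fragmented nuclei among normal cells, to mitotic or apoptotic among pyknosed cells. Tubulin, mitochondrial-mass and membrane-permeability phenotypes are per cents of healthy-nucleus cells.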

[1] = 12 h, 1 µM, compound concentration 1 uM
[2] = 12 h, 10 µM, compound concentration 10 uM
[3] = 24 h, 1 µM, compound concentration 1 uM
[4] = 24 h, 10 µM, compound concentration 10 uM
[5] = 48 h, 1 µM, compound concentration 1 uM
[6] = 48 h, 10 µM, compound concentration 10 uM

Cn1cc(C(=O)OCC2CCN(CCNS(C)(=O)=O)CC2)c2ccccc21
Population Apoptotic (%) [1]: 39% and 56%
Population Fragmented Nuclei (%) [1]: 5% and 9%
Population Healthy Nuclei (%) [1]: 83% and 76%
Population Hoechst High Intensity Objects (%) [1]: 7% and 8%
Population Membrane Permeable-Phenotype (%) [1]: 0%
Population Mitochondria Different-Phenotype (%) [1]: 35% and 62%
Population Mitotic Cells (%) [1]: 60% and 43%
Population Normal (%) [1]: 92% and 91%
Population Pyknosed Nuclei (%) [1]: 10% and 14%
Population Tubulin-Different-Phenotype (%) [1]: 22% and 28%
Total Cell Count [1]: 466 and 248
Population Apoptotic (%) [2]: 47% and 43%
Population Fragmented Nuclei (%) [2]: 10%
Population Healthy Nuclei (%) [2]: 73% and 71%
Population Hoechst High Intensity Objects (%) [2]: 6% and 10%
Population Membrane Permeable-Phenotype (%) [2]: 0%
Population Mitochondria Different-Phenotype (%) [2]: 55% and 73%
Population Mitotic Cells (%) [2]: 52% and 56%
Population Normal (%) [2]: 93% and 89%
Population Pyknosed Nuclei (%) [2]: 15% and 18%
Population Tubulin-Different-Phenotype (%) [2]: 53% and 47%
Total Cell Count [2]: 479 and 393
Population Apoptotic (%) [3]: 29% and 48%
Population Fragmented Nuclei (%) [3]: 6% and 12%
Population Healthy Nuclei (%) [3]: 82% and 76%
Population Hoechst High Intensity Objects (%) [3]: 4% and 5%
Population Membrane Permeable-Phenotype (%) [3]: 1% and 0%
Population Mitochondria Different-Phenotype (%) [3]: 21% and 42%
Population Mitotic Cells (%) [3]: 70% and 51%
Population Normal (%) [3]: 95% and 94%
Population Pyknosed Nuclei (%) [3]: 10%
Population Tubulin-Different-Phenotype (%) [3]: 16% and 17%
Total Cell Count [3]: 650 and 283
Population Apoptotic (%) [4]: 35% and 48%
Population Fragmented Nuclei (%) [4]: 11% and 10%
Population Healthy Nuclei (%) [4]: 74% and 79%
Population Hoechst High Intensity Objects (%) [4]: 5% and 6%
Population Membrane Permeable-Phenotype (%) [4]: 1% and 0%
Population Mitochondria Different-Phenotype (%) [4]: 43% and 56%
Population Mitotic Cells (%) [4]: 64% and 51%
Population Normal (%) [4]: 94% and 93%
Population Pyknosed Nuclei (%) [4]: 13% and 9%
Population Tubulin-Different-Phenotype (%) [4]: 50% and 37%
Total Cell Count [4]: 587 and 491
Population Apoptotic (%) [5]: 25% and 44%
Population Fragmented Nuclei (%) [5]: 12% and 11%
Population Healthy Nuclei (%) [5]: 78% and 82%
Population Hoechst High Intensity Objects (%) [5]: 3% and 4%
Population Membrane Permeable-Phenotype (%) [5]: 1% and 3%
Population Mitochondria Different-Phenotype (%) [5]: 12% and 23%
Population Mitotic Cells (%) [5]: 74% and 55%
Population Normal (%) [5]: 96% and 95%
Population Pyknosed Nuclei (%) [5]: 8% and 6%
Population Tubulin-Different-Phenotype (%) [5]: 10% and 11%
Total Cell Count [5]: 1090 and 490
Population Apoptotic (%) [6]: 38%
Population Fragmented Nuclei (%) [6]: 16% and 13%
Population Healthy Nuclei (%) [6]: 77% and 79%
Population Hoechst High Intensity Objects (%) [6]: 6% and 4%
Population Membrane Permeable-Phenotype (%) [6]: 1% and 0%
Population Mitochondria Different-Phenotype (%) [6]: 31% and 37%
Population Mitotic Cells (%) [6]: 61%
Population Normal (%) [6]: 93% and 95%
Population Pyknosed Nuclei (%) [6]: 6%
Population Tubulin-Different-Phenotype (%) [6]: 28% and 26%
Total Cell Count [6]: 883 and 758

CC(C)(c1ccc(O)cc1)c1ccc(O)cc1 [BISPHENOL A]
Population Apoptotic (%) [1]: 8.05% and 13.14%
Population Fragmented Nuclei (%) [1]: 5.16% and 3.01%
Population Hoechst High Intensity Objects (%) [1]: 0% and 0.6%
Population Membrane Permeable-Phenotype (%) [1]: 0% and 4.17%
Population Mitochondria Different-Phenotype (%) [1]: 34.18% and 33.33%
Population Mitotic Cells (%) [1]: 91.95% and 86.86%
Population Normal (%) [1]: 100% and 99.4%
Population Pyknosed Nuclei (%) [1]: 36.61% and 82.53%
Total Cell Count [1]: 407 and 167
Population Apoptotic (%) [2]: 10.57% and 14.78%
Population Fragmented Nuclei (%) [2]: 4.23% and 2.74%
Population Hoechst High Intensity Objects (%) [2]: 1.19% and 0.68%
Population Membrane Permeable-Phenotype (%) [2]: 0%
Population Mitochondria Different-Phenotype (%) [2]: 37.63% and 18.52%
Population Mitotic Cells (%) [2]: 89.43% and 85.22%
Population Normal (%) [2]: 98.81% and 99.32%
Population Pyknosed Nuclei (%) [2]: 37.16% and 78.77%
Total Cell Count [2]: 335 and 147
Population Apoptotic (%) [3]: 12.93% and 13.39%
Population Fragmented Nuclei (%) [3]: 1.95% and 0.56%
Population Healthy Nuclei (%) [3]: 77.52% and 28.89%
Population Hoechst High Intensity Objects (%) [3]: 0.18% and 0%
Population Membrane Permeable-Phenotype (%) [3]: 1.6% and 1.92%
Population Mitochondria Different-Phenotype (%) [3]: 13.7% and 15.38%
Population Mitotic Cells (%) [3]: 87.07% and 86.61%
Population Normal (%) [3]: 99.82% and 100%
Population Tubulin-Different-Phenotype (%) [3]: 9.82% and 13.46%
Population Apoptotic (%) [4]: 12.5% and 15.52%
Population Fragmented Nuclei (%) [4]: 2.67% and 1.71%
Population Healthy Nuclei (%) [4]: 74.28% and 32%
Population Hoechst High Intensity Objects (%) [4]: 0%
Population Membrane Permeable-Phenotype (%) [4]: 1.11% and 0%
Population Mitochondria Different-Phenotype (%) [4]: 19.11% and 16.07%
Population Mitotic Cells (%) [4]: 87.5% and 84.48%
Population Normal (%) [4]: 100%
Population Pyknosed Nuclei (%) [4]: 23.05% and 66.29%
Total Cell Count [4]: 486 and 175
Population Apoptotic (%) [5]: 8.33% and 18.95%
Population Fragmented Nuclei (%) [5]: 3.14% and 0%
Population Healthy Nuclei (%) [5]: 87.89% and 52.74%
Population Hoechst High Intensity Objects (%) [5]: 0.07% and 0.99%
Population Membrane Permeable-Phenotype (%) [5]: 5.87% and 1.89%
Population Mitotic Cells (%) [5]: 91.67% and 81.05%
Population Normal (%) [5]: 99.93% and 99.01%
Population Fragmented Nuclei (%) [6]: 3.13% and 2.41%
Population Healthy Nuclei (%) [6]: 86.33% and 68.67%
Population Hoechst High Intensity Objects (%) [6]: 0% and 2.35%
Population Membrane Permeable-Phenotype (%) [6]: 4.42% and 1.75%
Population Mitochondria Different-Phenotype (%) [6]: 9.82% and 14.62%
Population Mitotic Cells (%) [6]: 95.65% and 84.72%
Population Normal (%) [6]: 100% and 97.65%
Population Pyknosed Nuclei (%) [6]: 10.54% and 28.92%
